Bioassay records from PubChem BioAssay.
Efflux pump mplx – inhibitors of Candida antifungal efflux pumps expressed in yeast; AID 485275; inhibition, % at 10 µM; S. cerevisiae Candida pump triplex, Nile Red efflux; 0.44% of 330,000 active;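 active = plate passing quality check with inhibition over a set limit, or well fluorescence over plate mean plus 4 SD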;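 also: Nile Red retained in pooled yeast measured as flow cytometry median fluorescence; higher means more Nile Red kept so more efflux inhibition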
MC4R antag cAMP – human MC4R antagonism in cAMP assay. MC4R-expressing cells, MTII-stimulated cAMP, LANCE TR-FRET. AID 540295. 0.48% of 360,000 active. inhibition, % at 6.5 µM;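 active = inhibition above its plate's cutoff, the mean of tested wells on that plate plus 3 SD, cut at about 29% in these data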
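Assay system: U2OS cells stably expressing human melanocortin 4 receptor (MC4R) / Dosing: 6.5 µM / Timing: compound 30 min, challenge 1 h, detection 1 h / Measured by: Eu-cAMP/anti-cAMP TR-FRET, emission 671 nm / Replicates: singlicate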
GalR3 antag – antagonists of human GalR3. 0.44% of 360,000 active. HEK293 GalR3-CNG cAMP membrane potential fluorescence; galR3 body fused to GalR1 C-terminus. AID 651719. O60755. inhibition, % at 3 µM;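 active = inhibition above the screen-wide average plus 3 SD, cut at about 13% in these data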;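 also: forskolin and galanin both at EC90 stimulate the cells; cAMP rise reported by CNG channel membrane potential dye signal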
Calb FLC – C. albicans growth modulation with fluconazole; 0.57% of 300,000 active; growth inhibition, % (concentration not given with the values); C. albicans CaCi-2 (fluconazole-resistant clinical isolate) + fluconazole, Alamar Blue growth, 48 h;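 active = growth inhibition above about 58% in most replicates, limit read from the data, passing the limit was not always enough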;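 also: all wells also contain fluconazole at 8 µg/ml as a sub-toxic cotreatment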
MC4R barr agon – human MC4R agonism via beta-arrestin | P32245 | U2OS MC4R beta-arrestin complementation, luminescence; percent of melanotan II response, DMSO zero | activation, % at 8.9 µM | 0.98% of 360,000 active;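 active = activation above a per-plate cutoff, the mean activation of sample wells on that plate plus 3 SD, cut at about 8% in these data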
H9c2 TAG inh – triacylglycerol accumulation inhibition; H9c2 cells, Nile Red lipid (TAG) fluorescence; cells loaded with 200 µM oleic acid; 0.66% of 230,000 active; inhibition, % at 12.5 µM; AID 651582;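 active = pattern-corrected inhibition of lipid staining of at least 50% with the nuclear-stain viability signal not falling by more than 50%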
MC4R barr conf – human MC4R beta-arrestin agonism confirmation; shares compounds with MC4R barr agon; U2OS MC4R beta-arrestin recruitment, luminescence; scaled DMSO 0%, Melanotan II 100%; activation, % at 8.9 µM; 31% of 2,400 active;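 active = mean activation across replicates above the hit cutoff set in the earlier primary screen, cut at about 8% in these data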
MOR DOR agonist – OPRM1-OPRD1 heterodimer agonism counter-screen | shares compounds with MC4R barr agon | U2OS PathHunter beta-arrestin, beta-gal luminescence; percent of deltorphin B response, DMSO zero | activation, % at 9.2 µM | 5.8% of 2,400 active;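 active = mean activation across replicates exceeds the hit threshold derived in the earlier primary screen, cut at about 18% in these data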
Large screens that a line does not name were inactive (follow-up assays come after a bar, where shown). Shown are actives, neighbours in structure and some others; about 2.9% of the full set was active somewhere.

COc1ccc(NC(=S)N/N=C/c2cccn2Cc2ccc(F)cc2)cc1	MC4R barr agon 10 | MC4R barr conf inactive | MOR DOR agonist inactive
CCC(C)[C@H](NC(=O)NCc1ccccn1)C(=O)OC (stereo not given in full)	none (no result: H9c2 TAG inh)
COc1ccc(Cn2c(C)nc3c(c2=O)c2nc4ccccc4nc2n3Cc2ccco2)cc1	MC4R barr agon 11 (no result: Efflux pump mplx, Calb FLC) | MC4R barr conf inactive | MOR DOR agonist inactive
CCCNC(=O)C1(C)CCCN(Cc2ccccc2N(C)C)C1 (stereo not given)	none (no result: Efflux pump mplx, Calb FLC)
Cc1cc(C)c2c(N)c(C(=O)Nc3ccccc3Br)sc2n1	MC4R barr agon 10.0 | MC4R barr conf inactive | MOR DOR agonist inactive
C=CCNC(=S)N/N=C/c1ccc(-c2cc(Cl)ccc2Cl)o1	none (no result: H9c2 TAG inh)
CC(=O)c1nn(-c2cccc(Br)c2)cc1C(=O)c1ccc2ccccc2c1	none
Cc1ccc(Cn2cccc2/C=N/NC(=S)Nc2ccc(C)cc2)cc1	MC4R barr agon 21 | MC4R barr conf 8.8 | MOR DOR agonist inactive
CC(Sc1ccc(Cl)cc1)C(=O)Nc1ccc2c(c1)OCO2 (stereo not given)	none
COc1cc(NC(=O)C2CC(c3ccccc3O)=NO2)cc(OC)c1OC (stereo not given)	none (no result: Efflux pump mplx, Calb FLC)
COc1ccc(-c2sc3cc(OC)c(OC)cc3c2C#CCO)cc1	MC4R barr agon 18 (no result: Calb FLC) | MC4R barr conf 16 | MOR DOR agonist inactive
C=CCC[C@@H](Cc1ccc(F)cc1)C(=O)OC[C@@H](Cc1c[nH]c2ccccc12)NC(=O)[C@H](CC=C)CC(=O)N[C@H](CO)Cc1ccccc1	MC4R barr agon 10 (no result: Calb FLC) | MC4R barr conf inactive | MOR DOR agonist inactive
COc1ccc(/C=C2/SC(=S)N(CCCC(=O)Nc3ccc(O)cc3)C2=O)cc1	MC4R barr agon 12 | MC4R barr conf inactive | MOR DOR agonist inactive
O=c1ccn([C@@H]2O[C@H](CNCc3c(OCc4ccccc4F)ccc4ccccc34)[C@@H](O)[C@H]2O)c(=O)[nH]1	none (no result: Efflux pump mplx, MC4R antag cAMP, Calb FLC, MC4R barr agon, H9c2 TAG inh)
O=[N+]([O-])c1ccc(-c2ccc(/C=N/c3c(-c4ccco4)nc4ccccn34)o2)cc1	MC4R barr agon 13 (no result: H9c2 TAG inh) | MC4R barr conf 9.2 | MOR DOR agonist inactive
O=C(C1CCCCC1)N1C[C@@H](n2cc(-c3ccc(F)cc3)nn2)[C@H](O)C[C@@H]1c1ccc(Cl)cc1	MC4R barr agon 12 (no result: Efflux pump mplx, Calb FLC) | MC4R barr conf inactive | MOR DOR agonist inactive
CC(C)Oc1cc(F)ccc1-c1cc(C(=O)NCCc2ccncc2)[nH]n1	none (no result: Efflux pump mplx, Calb FLC)
Cc1ccccc1C(=O)NNC(=O)Cc1ccccc1	none (no result: H9c2 TAG inh)
CCOc1ccc(NC(=O)CSc2nnnn2C2CC2)cc1S(=O)(=O)N1CCCC1	none (no result: Calb FLC)
CCOC(=O)c1sc2nc(NC(=O)C(C)(C)C)sc2c1C	MC4R barr agon 10.0 | MC4R barr conf inactive | MOR DOR agonist inactive
S=c1[nH]nc(-c2cc(-c3ccccc3)n[nH]2)n1/N=C/c1ccc(Br)s1	MC4R barr agon 33 | MC4R barr conf inactive | MOR DOR agonist inactive
COc1ccccc1CN1Cc2ccccc2Oc2ccccc2S1(=O)=O	none (no result: Efflux pump mplx, MC4R antag cAMP, Calb FLC, MC4R barr agon, H9c2 TAG inh)
CN1C(=O)C2(Oc3ccccc3C3CC(c4ccccc4)=NN32)c2ccccc21 (stereo not given)	none (no result: GalR3 antag)
COc1ccc(/C=C/c2c([N+](=O)[O-])c(=O)n(C)c(=O)n2C)cc1OC	none (no result: H9c2 TAG inh)
CC(=O)c1ccc(NC(=O)c2onc(C)c2Cl)cc1	none (no result: H9c2 TAG inh)
CCCCCNC(=O)C(c1ccnc2ccccc12)n1c(=O)c(-c2ccccc2)nc2ccccc21 (stereo not given)	none (no result: Efflux pump mplx, MC4R antag cAMP, Calb FLC, MC4R barr agon, H9c2 TAG inh)
COc1cccc(-c2nc(NCc3cccnc3)c3ccccc3n2)c1O	MC4R barr agon 16 (no result: H9c2 TAG inh) | MC4R barr conf inactive | MOR DOR agonist inactive
